Experimental data as given in ChEMBL document CHEMBL1149169 (J Med Chem, 2004).

Key:
Adenosine receptor A1 [1] = target: T1, Adenosine receptor A1 (Homo sapiens, UniProt P30542); assay: Binding affinity against adenosine A1 receptor in human cortical membranes using [3H]CHA as radioligand; assay type: cell membranes
T1 sequence (P30542 whole entry): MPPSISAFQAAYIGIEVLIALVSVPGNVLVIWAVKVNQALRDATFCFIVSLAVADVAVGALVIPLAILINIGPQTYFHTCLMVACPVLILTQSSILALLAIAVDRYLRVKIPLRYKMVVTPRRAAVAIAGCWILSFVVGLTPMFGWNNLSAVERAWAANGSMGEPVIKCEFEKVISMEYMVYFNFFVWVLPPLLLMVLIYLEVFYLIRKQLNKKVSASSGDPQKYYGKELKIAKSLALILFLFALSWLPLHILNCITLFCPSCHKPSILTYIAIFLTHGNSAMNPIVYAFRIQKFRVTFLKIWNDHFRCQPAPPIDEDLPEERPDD

Adenosine receptor A1 [2] = target: T1, Adenosine receptor A1; assay: Displacement of [3H]DPCPX from adenosine A1 receptor in human brain cortical membranes; assay type: cell membranes
Procedure, shortened: (§1)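 Cortical membranes (0.05–0.1 mg protein) incubated in triplicate at 25 °C for 120 min with about 0.5 nM [3H]-DPCPX (89 Ci/mmol). Buffer: 50 mM Tris/HCl pH 7.7, 1 mM EDTA, 2 mM MgCl2. Nonspecific binding with 10 μM (R)-PIA; GF/C filtration.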

Adenosine receptor A1 [3] = target: T2, Adenosine receptor A1 (Bos taurus, UniProt P28190); assay: Displacement of [3H]DPCPX from adenosine A1 receptor in bovine brain cortical membranes; assay type: cell membranes; procedure, shortened: as §1
T2 sequence (P28190 whole entry): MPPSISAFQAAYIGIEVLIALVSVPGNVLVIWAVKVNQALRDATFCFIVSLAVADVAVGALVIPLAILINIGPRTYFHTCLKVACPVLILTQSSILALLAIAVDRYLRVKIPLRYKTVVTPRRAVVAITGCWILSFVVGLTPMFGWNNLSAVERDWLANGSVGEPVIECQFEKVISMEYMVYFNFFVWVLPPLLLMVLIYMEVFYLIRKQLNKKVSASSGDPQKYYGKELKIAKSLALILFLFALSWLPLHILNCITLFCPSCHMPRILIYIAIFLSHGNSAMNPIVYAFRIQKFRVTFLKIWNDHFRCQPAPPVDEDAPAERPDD

Adenosine receptor A1 [4] = target: T2, Adenosine receptor A1; assay: Binding affinity against adenosine A1 receptor in bovine cortical membranes using [3H]CHA as radioligand; assay type: cell membranes
Procedure, shortened: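 Bovine cortical membranes; [3H]-CHA at 39 Ci/mmol. Compounds dissolved in DMSO, with solvent blanks run. At least six concentrations spanning 3 orders of magnitude.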

Adenosine receptor A2a = Adenosine receptor A2a (Homo sapiens, UniProt P29274); assay: Binding affinity against adenosine A2 receptor in human striatal membranes using [3H]CGS-21680 as radioligand; assay type: cell membranes, Striatum, Membrane
[5] = Ratio of binding affinity against bovine adenosine A1 to that of A2 receptor
[6] = target: Adenosine receptor A2a (Bos taurus); assay: Binding affinity against adenosine A2 receptor in bovine striatal membranes using [3H]-CGS-21,680 as radioligand

Adenosine receptor A2a, sequence (P29274 whole entry): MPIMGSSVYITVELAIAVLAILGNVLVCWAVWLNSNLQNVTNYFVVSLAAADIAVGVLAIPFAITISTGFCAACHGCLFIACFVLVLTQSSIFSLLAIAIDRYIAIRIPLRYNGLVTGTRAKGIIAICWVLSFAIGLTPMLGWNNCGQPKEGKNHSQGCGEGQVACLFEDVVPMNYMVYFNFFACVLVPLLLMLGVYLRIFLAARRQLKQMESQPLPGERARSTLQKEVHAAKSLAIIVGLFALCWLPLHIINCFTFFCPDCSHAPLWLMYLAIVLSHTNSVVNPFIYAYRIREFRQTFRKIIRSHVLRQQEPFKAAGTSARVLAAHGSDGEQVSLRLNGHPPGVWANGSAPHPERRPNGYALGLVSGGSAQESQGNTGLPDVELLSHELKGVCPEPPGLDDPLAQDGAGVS

Row | SMILES | Ki (Adenosine receptor A1 [1]) [µM] | Ki (Adenosine receptor A1 [4]) [µM] | Ki (Adenosine receptor A2a) [µM] | also measured
1 | Cc1ccc2c(Cl)cc(-c3ccccc3)nc2n1 | > 10 | – | – | Ratio [5]: > 10
2 | Cc1ccc2c(N3CCNCC3)cc(-c3ccccc3)nc2n1 | > 10 | – | – | –
3 | CCOc1cc(-c2ccccc2)nc2c1ccc(=O)n2CC | > 10 | 4.7 | – | –
4 | Nc1nc2c(cnn2CCc2ccccc2)c2nc(-c3ccco3)nn12 [SCH-58261] | – | 0.357 | – | –
5 | Cc1cc(O)c2ccc(N)nc2n1 | > 10 | > 10 | 7.5 | Ki (Adenosine receptor A1 [2]): > 10 µM; Ki (Adenosine receptor A1 [3]): > 10 µM
6 | CCOC(=O)CCN1CCN(c2ccc3c(O)cc(-c4ccccc4)nc3n2)CC1 | > 10 | > 10 | – | –
7 | CCOc1ccc2c(OCC)cc(-c3ccccc3)nc2n1 | > 10 | 0.29 | > 10 | Ki [6]: > 10 µM; Ratio [5]: > 34
8 | Oc1cc(-c2ccccc2)nc2nc(N3CCNCC3)ccc12 | > 10 | > 10 | > 10 | Ki [6]: > 10 µM
9 | CCn1c(-c2ccccc2)cc(=O)c2ccc(C)nc21 | > 10 | – | – | –
10 | Cc1ccc2c(NN)cc(-c3ccccc3)nc2n1 | > 10 | – | – | –
11 | Oc1cc(-c2ccccc2)nc2nc(Oc3ccccc3)ccc12 | > 10 | – | – | –
12 | Cc1ccc2c(N)ccnc2n1 | > 10 | > 10 | > 10 | Ki [6]: > 10 µM
13 | COc1cc(-c2ccccc2)nc2nc(C)ccc12 | > 10 | – | – | –
14 | Cc1ccc2c(N(C)C)cc(-c3ccccc3)nc2n1 | > 10 | – | – | –
15 | CCCn1c(=O)c2[nH]c(C3CCCC3)nc2n(CCC)c1=O [1,3-DIPROPYL-8-CYCLOPENTYLXANTHINE [DPCPX]] | – | 0.00025 | – | –
16 | Oc1cc(-c2ccccc2)nc2nc(N3CCOCC3)ccc12 | > 10 | 0.16 | > 10 | Ki [6]: > 10 µM; Ratio [5]: > 63
17 | Cc1cc(O)c2ccc(=O)[nH]c2n1 | > 10 | > 10 | > 10 | Ki [6]: > 10 µM
18 | Cc1ccc2c(O)ccnc2n1 | > 10 | 7 | 1.8 | Ki [6]: > 10 µM; Ratio [5]: > 1.4
19 | CSc1cc(-c2ccccc2)nc2nc(C)ccc12 | > 10 | 0.38 | 0.21 | Ki [6]: > 10 µM; Ratio [5]: > 26
20 | O=c1ccc2c(O)cc(-c3ccccc3)nc2[nH]1 | > 10 | – | – | Ki (Adenosine receptor A1 [2]): > 10 µM
21 | Cn1c(=O)ccc2c(O)cc(-c3ccccc3)nc21 | > 10 | – | – | –
22 | Cc1ccc2c(N=[N+]=[N-])cc(-c3ccccc3)nc2n1 | > 10 | – | – | –

More lines, main results first:

Row | Ki (Adenosine receptor A1 [1]) [µM] | Ki (Adenosine receptor A1 [4]) [µM] | Ki (Adenosine receptor A2a) [µM] | SMILES | also measured
23 | 0.3 | – | – | Oc1cc(-c2ccccc2)nc2nc(Cl)ccc12 | Ki (Adenosine receptor A1 [2]): 0.67 µM; Ki (Adenosine receptor A1 [3]): 0.00162 µM
24 | 1 | 0.05 | – | CCOc1cc(-c2ccccc2)nc2nc(Br)ccc12 | –
25 | 0.43 | – | 0.55 | Cc1ccc2c(O)cc(-c3ccccc3)nc2n1 | Ratio [5]: 87
26 | > 10 | – | – | COc1cc(-c2ccccc2)nc2c1ccc(=O)n2C | –
27 | > 10 | – | – | Cc1ccc2ccc(-c3ccccc3)nc2n1 | –
28 | 0.56 | – | – | Cc1ccc2c(NC3CCCCC3)cc(-c3ccccc3)nc2n1 | Ki (Adenosine receptor A1 [2]): 0.448 µM; Ki (Adenosine receptor A1 [3]): 0.039 µM
29 | 8.8 | – | – | Cc1ccc2c(Oc3ccccc3)cc(-c3ccccc3)nc2n1 | –
30 | 3.9 | – | – | Cc1ccc2c(O)cc(-c3ccc(F)cc3)nc2n1 | –
31 | 2 | – | – | Cc1ccc2c(N)cc(-c3ccccc3)nc2n1 | –
32 | 3.1 | – | – | Cc1ccc2c(O)cc(-c3ccc([N+](=O)[O-])cc3)nc2n1 | –
33 | 4 | – | – | Cc1ccc2c(O)cc(-c3cccc(N)c3)nc2n1 | –
34 | 0.93 | 0.048 | 1.4 | CCOc1ccc2c(=O)cc(-c3ccccc3)n(CC)c2n1 | Ki [6]: > 10 µM; Ratio [5]: 208
35 | 3.4 | – | – | Nc1ccc2c(O)cc(-c3ccccc3)nc2n1 | –
36 | 1.4 | – | 2.7 | Oc1cc(-c2ccccc2)nc2nc(F)ccc12 | Ratio [5]: 41
37 | 1.3 | – | – | Oc1cc(-c2ccccc2)nc2ncccc12 | –
38 | 0.49 | – | 0.04 | Cc1ccc2c(O)cc(-c3ccccc3F)nc2n1 | Ratio [5]: 43
39 | 2.2 | 0.015 | – | Cc1ccc2c(O)cc(-c3cccc([N+](=O)[O-])c3)nc2n1 | –
40 | 2 | – | – | COc1ccc2c(O)cc(-c3ccccc3)nc2n1 | –
41 | 0.91 | 0.0068 | 0.11 | Cc1ccc2c(O)cc(-c3ccc(N)cc3)nc2n1 | Ki [6]: 0.5 µM; Ratio [5]: 73
42 | 1.5 | 0.048 | – | CCCc1cc(O)c2ccc(C)nc2n1 | Ki (Adenosine receptor A1 [2]): 1.45 µM; Ki (Adenosine receptor A1 [3]): 0.0615 µM
43 | 7.5 | 0.0072 | > 10 | Oc1cc(-c2ccccc2)nc2nc(N3CCCCC3)ccc12 | Ki [6]: > 10 µM; Ratio [5]: > 1390
44 | 2.6 | – | 1.5 | CCOc1ccc2c(O)cc(-c3ccccc3)nc2n1 | Ratio [5]: > 1920
45 | 0.98 | 0.00056 | – | CN(C)c1ccc2c(O)cc(-c3ccccc3)nc2n1 | Ki (Adenosine receptor A1 [2]): 1.37 µM; Ki (Adenosine receptor A1 [3]): 0.00602 µM
46 | 2 | – | – | Cc1ccc2c(S)cc(-c3ccccc3)nc2n1 | –
47 | 2 | 0.001 | – | CC(=O)Nc1ccc(-c2cc(O)c3ccc(C)nc3n2)cc1 | Ki (Adenosine receptor A1 [2]): 1.46 µM; Ki (Adenosine receptor A1 [3]): 0.00167 µM
48 | 2.2 | 0.07 | – | Oc1cc(-c2ccccc2)nc2nc(NC3CCCCC3)ccc12 | –
49 | 4.1 | 0.21 | – | CCCc1cc(O)c2ccc(N)nc2n1 | –
50 | 0.36 | – | – | Oc1cc(-c2ccccc2)nc2nc(Br)ccc12 | Ki (Adenosine receptor A1 [2]): 0.336 µM; Ki (Adenosine receptor A1 [3]): 0.0016 µM
